Calls of active or inactive are those of the source. The rule behind the calls is not given here.

The target in assay [1] is T1, Estrogen receptor beta (Homo sapiens, UniProt Q92731). Nature of the assay: Agonist activity at ERbeta (unknown origin) expressed in human HepG2 cells assessed as transcriptional activation after 24 hrs by ERE-luciferase reporter gene assay relative to 17beta-estradiol. The assay is classed as cell-based. The method in brief: (§1)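 HepG2 cells were cotransfected with a 3×ERE-luciferase reporter (10 μg) plus an ERα or ERβ expression vector (1.6 μg) per 10 cm dish. The next day they were replated at 20 000 cells/well in phenol red-free medium with 10% charcoal-dextran-stripped FBS and held overnight. Cells were then dosed over a 12-point range of 10 μM to 100 pM. Luciferase was read after 24 h, with DMSO set as 0% and the top of the E2 curve as 100%.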
Background: A reporter such as luciferase makes a cellular process visible.

The target of another assay is T2, Estrogen receptor (Homo sapiens, UniProt P03372).
T2 sequence (P03372 whole entry): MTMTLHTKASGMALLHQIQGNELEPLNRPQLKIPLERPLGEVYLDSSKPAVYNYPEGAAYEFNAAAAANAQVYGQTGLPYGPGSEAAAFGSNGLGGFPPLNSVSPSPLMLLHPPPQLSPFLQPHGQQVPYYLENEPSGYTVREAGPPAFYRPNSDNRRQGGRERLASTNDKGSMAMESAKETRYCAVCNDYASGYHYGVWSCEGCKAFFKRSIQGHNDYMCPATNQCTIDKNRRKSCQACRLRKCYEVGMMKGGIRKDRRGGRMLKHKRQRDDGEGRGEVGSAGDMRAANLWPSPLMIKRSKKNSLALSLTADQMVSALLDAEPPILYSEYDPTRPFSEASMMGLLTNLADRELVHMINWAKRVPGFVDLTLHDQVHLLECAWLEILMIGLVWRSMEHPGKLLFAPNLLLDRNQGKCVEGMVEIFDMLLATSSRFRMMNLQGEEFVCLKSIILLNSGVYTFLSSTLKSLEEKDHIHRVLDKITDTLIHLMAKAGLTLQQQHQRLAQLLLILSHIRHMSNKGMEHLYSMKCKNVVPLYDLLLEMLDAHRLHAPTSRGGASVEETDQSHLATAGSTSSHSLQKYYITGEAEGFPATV
Kind of assay: Agonist activity at ERalpha (unknown origin) expressed in human HepG2 cells assessed as transcriptional activation after 24 hrs by ERE-luciferase reporter gene assay. Format: cell-based. The method in brief:
(§2)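 HepG2 cells were grown in DMEM with 10% FBS and transfected with a 3×ERE-luciferase reporter plus an ERα or ERβ expression vector. The next day cells were moved to phenol red-free medium with 10% charcoal-dextran-stripped FBS, plated at 20 000 cells/well and left overnight. Ligand was then added as a 12-point dose curve from 10 μM to 100 pM. Luciferase was read after 24 h, normalized to DMSO as 0% and the top of the E2 curve as 100%.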

Assay [2] has as its target T3, Estrogen receptor (Homo sapiens) (UniProt P03372).
T3 sequence (whole entry): T2 sequence (P03372 whole entry)
Nature of the assay: Displacement of [3H]-estradiol from human full-length ERalpha after 18 to 24 hrs by competitive radiometric binding assay relative to estradiol.

For assay [3], the target named is T1, Estrogen receptor beta. Nature of the assay: Agonist activity at ERbeta (unknown origin) expressed in human HepG2 cells assessed as transcriptional activation after 24 hrs by ERE-luciferase reporter gene assay. The assay is classed as cell-based. Put shortly: as §2
Assay [4] concerns the target T3, Estrogen receptor (Homo sapiens). Nature of the assay: Agonist activity at ERalpha (unknown origin) expressed in human HepG2 cells assessed as transcriptional activation after 24 hrs by ERE-luciferase reporter gene assay relative to 17beta-estradiol. Format: cell-based. The method in brief: as §1
The target in assay [5] is T1, Estrogen receptor beta. Nature of the assay: Displacement of [3H]-estradiol from human full-length ERbeta after 18 to 24 hrs by competitive radiometric binding assay relative to estradiol. A general note: In a radioligand displacement assay an active substance lowers the binding of a labelled ligand.
Assay [6] addresses T3, Estrogen receptor (Homo sapiens). Kind of assay: Antagonist activity at ERalpha (unknown origin) expressed in human HepG2 cells assessed as inhibition of transcriptional activation after 24 hrs by ERE-luciferase reporter gene assay relative to 17beta-estradiol. The assay is classed as cell-based. Put shortly: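 Antagonist mode used HepG2 cells cotransfected with a 3×ERE-luciferase reporter plus an ERα expression vector and steroid-deprived in phenol red-free medium with 10% charcoal-dextran-stripped FBS. Cells received 10 nM estradiol together with increasing compound concentrations across a 10 μM to 100 pM dose curve. Luciferase was measured after 24 h and normalized to DMSO (0%) and the top of the E2 curve (100%).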

A further assay is filed under the species Homo sapiens. Kind of assay: Selectivity ratio of RBA for human full length ERbeta to RBA for human full-length ERalpha.
For another assay, the system named is HepG2. Kind of assay: Agonist activity at ERalpha (unknown origin) harboring N-terminal AF1 domain deleted mutant expressed in human HepG2 cells assessed as transcriptional activation after 24 hrs by ERE-luciferase reporter gene assay. Format: cell-based.
The target of assay [7] is T1, Estrogen receptor beta. Kind of assay: Antagonist activity at ERbeta (unknown origin) expressed in human HepG2 cells assessed as inhibition of 17beta-estradiol-induced transcriptional activation after 24 hrs by ERE-luciferase reporter gene assay. Format: cell-based. The method in brief: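 ERβ-transfected, steroid-deprived HepG2 cells carrying a 3×ERE-luciferase reporter were co-treated with 10 nM estradiol and test ligand over a range of 10 μM to 100 pM. Luciferase was read after 24 h, with each plate normalized to DMSO (0%) and the maximal E2 response (100%). IC50 and % efficacy were derived from the dose curves.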

T1 sequence (Q92731 whole entry): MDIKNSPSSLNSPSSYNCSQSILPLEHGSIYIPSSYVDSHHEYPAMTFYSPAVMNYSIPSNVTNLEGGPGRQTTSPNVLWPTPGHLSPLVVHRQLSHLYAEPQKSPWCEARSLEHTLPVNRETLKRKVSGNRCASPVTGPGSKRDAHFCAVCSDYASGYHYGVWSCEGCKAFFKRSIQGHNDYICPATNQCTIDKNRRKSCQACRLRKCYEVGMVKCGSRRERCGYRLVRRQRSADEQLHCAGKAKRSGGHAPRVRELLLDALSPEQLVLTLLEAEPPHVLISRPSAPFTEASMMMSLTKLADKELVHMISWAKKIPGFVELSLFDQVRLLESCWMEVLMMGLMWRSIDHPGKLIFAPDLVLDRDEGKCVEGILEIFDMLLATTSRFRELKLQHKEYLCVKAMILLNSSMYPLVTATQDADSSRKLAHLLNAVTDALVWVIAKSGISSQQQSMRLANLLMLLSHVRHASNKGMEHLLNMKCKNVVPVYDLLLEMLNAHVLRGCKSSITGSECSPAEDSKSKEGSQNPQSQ

In general, EC50 refers to the concentration at which the effect is half-maximal. Turning to `COc1ccc(/N=C(\c2ccc(O)cc2)c2ccc(O)cc2O)cc1`, the Efficacy worked out at 38% at Estrogen receptor beta [1], 102% in [4] and 102% in assay [6]. The EC50 at Estrogen receptor was found to be 17 nM; at Estrogen receptor beta [3] it was 276 nM. The values for the RBA (in assay [2]; at Estrogen receptor beta [5]) were 10.5% and 5.33%, respectively. Besides, the Selectivity ratio in the assay filed under Homo sapiens is 0.5.
The term IC50 denotes the concentration needed to halve the response being measured. With `Oc1ccc(/C(=N\c2ccc(Cl)cc2)c2ccc(O)cc2O)cc1`, the Efficacy on Estrogen receptor beta [1] amounted to 19%; in [4] it was 114%; in [6], 123%. The EC50 on Estrogen receptor came out at 4 nM; on Estrogen receptor beta [3] it was 385 nM. Besides, the RBA in assay [2] came to 15.5%; at Estrogen receptor beta [5], 38.1%. The result in the assay on HepG2 was inactive. Also, the Selectivity ratio in the assay listed under Homo sapiens turned out to be 2.5. Also, the IC50 on Estrogen receptor beta [7] is 180 nM.
For `Cc1ccc(/N=C(\c2ccc(O)cc2)c2ccc(O)cc2O)cc1`, the Efficacy on Estrogen receptor beta [1] is 20%; in assay [4], 103%; in assay [6], 122%. Further, the EC50 on Estrogen receptor came out at 16 nM; on Estrogen receptor beta [3] it was 10900 nM. The RBA in assay [2] turned out to be 9.12%; at Estrogen receptor beta [5] it was 17.1%. Moreover, in the assay with HepG2, the outcome was inactive. Besides, the Selectivity ratio in the assay filed under Homo sapiens was 1.9. Moreover, the 50% inhibitory concentration (IC50) at Estrogen receptor beta [7] amounted to 241 nM.
Take `Oc1ccc(/C(=N\c2ccccc2)c2ccc(O)cc2O)cc1`: the Efficacy on Estrogen receptor beta [1] amounted to 25%; in [4], 102%; in [6] it was 134%. In addition, the EC50 at Estrogen receptor is 7 nM; at Estrogen receptor beta [3], 628 nM. Also, the RBA is 14.6% in assay [2] and 18.5% at Estrogen receptor beta [5]. Besides, the Selectivity ratio in the assay filed under Homo sapiens is 1.3. At Estrogen receptor beta [7], the IC50 worked out at 6 nM.
For `Oc1ccc(N=C(c2ccc(O)cc2)c2ccc(O)cc2)cc1`, the Efficacy at Estrogen receptor beta [1] turned out to be 16%; in assay [4] it was 95%; in assay [6], 111%. The EC50 turned out to be 14 nM on Estrogen receptor and 332 nM on Estrogen receptor beta [3]. The RBA in assay [2] was 1.86%; at Estrogen receptor beta [5], 0.99%. In addition, in the assay on HepG2, the outcome was inactive. The Selectivity ratio in the assay filed under Homo sapiens worked out at 0.5. Besides, the 50% inhibitory concentration (IC50) on Estrogen receptor beta [7] worked out at 300 nM.
For `Cc1cccc(N=C(c2ccc(O)cc2)c2ccc(O)cc2)c1`, the Efficacy came out at 13% on Estrogen receptor beta [1], 109% in assay [4] and 93% in assay [6]. The EC50 at Estrogen receptor was determined as 5 nM. For the same compound, the RBA is 13.2% in assay [2] and 69.2% at Estrogen receptor beta [5]. For the same compound, the result in the assay on HepG2 was inactive. Besides, the Selectivity ratio in the assay filed under Homo sapiens was determined as 5.2. Besides, the IC50 on Estrogen receptor beta [7] worked out at 41 nM.
Consider `Oc1ccc(/C(=N\c2ccc(Br)cc2)c2ccc(O)cc2O)cc1`, for which the Efficacy was 24% on Estrogen receptor beta [1], 113% in assay [4] and 111% in assay [6]. Also, the half-maximal effective concentration (EC50) was 9 nM at Estrogen receptor and 12500 nM at Estrogen receptor beta [3]. Further, the RBA in assay [2] stood at 64.6%; on Estrogen receptor beta [5], 70.3%. The outcome in the assay on HepG2 was inactive. Besides, in the assay listed under Homo sapiens, the Selectivity ratio was determined as 1.1. Further, the IC50 at Estrogen receptor beta [7] came out at 100 nM.
In the case of `Cc1ccccc1/N=C(\c1ccc(O)cc1)c1ccc(O)cc1O`, the Efficacy on Estrogen receptor beta [1] was 31%; in assay [4] it was 111%; in assay [6], 100%. The RBA in [2] is 53.3%; at Estrogen receptor beta [5], 45.1%. Besides, at Estrogen receptor beta [3], the EC50 was determined as 2 nM. Moreover, the outcome with HepG2 was inactive. Further, the Selectivity ratio in the assay filed under Homo sapiens came out at 0.9. Moreover, the IC50 on Estrogen receptor beta [7] is 16 nM.

Values taken from ChEMBL document CHEMBL3232883, “Triaryl-substituted Schiff bases are high-affinity subtype-selective ligands for the estrogen receptor” (J Med Chem, 2014).
